Compound activity from PubChem BioAssay.
bCat nuc transl: modulators of beta-catenin nuclear translocation. HeLa beta-catenin nuclear translocation, immunofluorescence imaging. nuclear translocation activity, % at 5 µM. hit rate 0.3% among 190,000. AID 1665;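 active = nuclear translocation activity above 50% at 5 µM, with a well cell count of 50 or more; inconclusive = wells under 50 cells across six images, flagged as toxic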;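 also: per-cell ratio of nuclear to cytoplasmic median beta-catenin stain intensity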
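Read-out: Nuclear/cytoplasmic beta-catenin signal ratio, % activation | Assay system: Human HeLa cell line | Times: 24 h compound exposure at 37°C, 5% CO2 | Signal: Fluorescence imaging of beta-catenin antibody stain plus DAPI | Dosing: 5 µM primary, 0.02–20 µM confirmation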
HSV augment: HSV replication enhancement; HSV replication augmentation in cells, fold increase; maximum fold increase; hit rate 0.005% among 220,000; AID 1956; in the data active = maximum fold increase above about 1.5; inconclusive = no clear call, values can overlap the other calls; tested in PC3 cells
Lmaj promast: Leishmania major promastigote growth inhibition; Leishmania major promastigotes, resazurin fluorescence viability; inhibition, % at 10 µM; hit rate 9% among 200,000; in the data active = inhibition above about 50%;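 also: promastigotes grown with compound for 44 hours at 28 °C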
MT stabilize HCS: microtubule stabilizers in HeLa cells. HeLa tubulin immunostaining HCS, 24 h; share of cells brighter than vehicle mean+2SD. % tubulin-high responders, % at 10 µM. hit rate 0.83% among 200,000;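 active = plate Z-score above 3 for both tubulin-high and condensed-nucleus cell shares, with cell loss under 80%, at 10 µM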;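 also: anti alpha tubulin signal scored within the nucleus-defined area of each cell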
Dynein transport: blocks dynein driven cargo transport along microtubules. 3617.4 mouse cells, GR-EGFP nuclear translocation imaging; test concentration mostly 20 µM; stimulated with dexamethasone, 1 µM; hits give low values. z-score, hits read low. hit rate 0.47% among 220,000. AID 1381;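 active = plate z-score of nuclear minus cytoplasmic receptor signal below a set negative limit, without overly bright fluorescence or cell loss, cut at about -3.5 in these data, passing the limit was not always enough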;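 also: z-score of nuclear minus cytoplasmic ring GR-EGFP intensity difference per well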
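medium = tetracycline-free induction medium containing charcoal-stripped FBS | also added = 1.0 µM final dexamethasone stimulus | schedule = 48 h induction, 1 h compound, 30 min dex at 37 °C | technique = fixed, Hoechst-stained cells imaged at 10x for EGFP | measure = GR-EGFP nuclear translocation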
Large screens that a line does not name were inactive. Most compounds without a hit are left out; they make up all but 8.9% or so of the library.

CN(C)CCCOc1cccc(Cl)c1	none
N#CC1=C(N)Oc2cc(O)ccc2C1c1cccs1 (centres undefined)	HSV augment inconclusive
Cc1ccc2c(CN3CCN(CCO)CC3)cc(=O)oc2c1C	Lmaj promast 54.9
CN1CCN(S(=O)(=O)c2cccc(C(=O)Nc3sc4c(c3-c3nc5ccccc5[nH]3)CCCC4)c2)CC1	Lmaj promast 98
COCCNC(=O)/C(C#N)=C/C=C/c1ccccc1	none
O=C(NNC1=Nc2cccc3cccc1c23)c1ccccc1Br	HSV augment inconclusive, Lmaj promast 52.7
COc1ccc(N2CCN(S(=O)(=O)/C=C/c3ccccc3)CC2)cc1	none
Brc1ccc(Oc2ncc(CN3CCOCC3)s2)cc1	Lmaj promast 90 (no result: bCat nuc transl)
O=C(CSc1nc(NS(=O)(=O)c2ccccc2)cc(=O)[nH]1)Nc1ccc(F)cc1	none
COc1ccc(CN2CCN(c3ccccn3)CC2)cc1OCc1ccccc1	Lmaj promast 72
COc1ccc(-c2oc(NC(C)=O)c(C#N)c2-c2ccc(OC)cc2)cc1	none (no result: bCat nuc transl)
NC(=O)c1ccc(-n2c(CCC(=O)O)ccc2-c2cccs2)cc1	none
O=[N+]([O-])c1cc(-c2nc(-c3ccncc3)no2)cc([N+](=O)[O-])c1	Lmaj promast 94
CCOC(=O)C1=NN(c2ccc(C)cc2)C2(S1)SC(C(C)=O)=C(C)N2c1ccccc1 (centres undefined)	none
Cc1ccc(Cl)cc1Nc1nc(-c2sc(NC(=O)c3ccco3)nc2C)cs1	none
NNc1ccc(Cc2ccc(Cl)cc2Cl)nn1	Lmaj promast 91.0
CCOC(=O)C1=NN(c2ccc(C)cc2)CC1C(=O)OC (centres undefined)	none
CCOC(=O)N1CCC(N2CCCC(CO)(Cc3cccc(Cl)c3)C2)CC1 (centres undefined)	Lmaj promast 87
Cc1ccc(C(=O)Nc2ccc3c4c(cccc24)CC3)cc1[N+](=O)[O-]	Lmaj promast 60
CC12CCC(C(=O)N3CCN(C(c4ccccc4)c4ccccc4)CC3)(OC1=O)C2(C)C (centres undefined)	none
Cc1cccc(-n2nnc(C(=O)N3CCc4ccccc4C3)c2N)c1	none (no result: bCat nuc transl)
O=C1C2C(c3ccccc3)=NN(c3ccccc3)C2C(=O)N1c1ccccc1 (centres undefined)	Lmaj promast 59 (no result: bCat nuc transl)
Cc1cc(C(=O)N2CCN(c3cccc(Cl)c3)CC2)c(C)o1	MT stabilize HCS 60 (no result: bCat nuc transl)
CCN(CC)S(=O)(=O)c1cccc(NC(=O)COC(=O)/C=C/c2ccco2)c1	Lmaj promast 57 (no result: bCat nuc transl)
COc1cccc(CNCCO)c1OCc1ccc(Cl)cc1	none
CC(=O)Nc1ccc(NC(=O)CN(c2ccc([N+](=O)[O-])cc2)S(=O)(=O)c2ccccc2)cc1	none
O=C(Nc1nnc(-c2ccc(F)cc2)o1)c1ccco1	none (no result: Lmaj promast, MT stabilize HCS)
Cc1ccccc1C1CC(=O)NC2=C1C(=O)CCC2 (centres undefined)	none (no result: bCat nuc transl)
COc1ccc(C2SCC(=O)N2CCc2ccc(OC)c(OC)c2)cc1 (centres undefined)	bCat nuc transl 82, MT stabilize HCS 18
Cc1cc(C)c2c(N)c3ccccc3nc2n1	Lmaj promast 100.5
Cc1ccsc1/C=N\NC(=O)c1ccc2c(c1)OCO2	none (no result: bCat nuc transl, HSV augment)
NCCOc1ccccc1Cc1ccccc1	Lmaj promast 99.4 (no result: bCat nuc transl)
Cn1cc(CN2CCCC(CO)(Cc3ccccc3)C2)cn1 (centres undefined)	Lmaj promast 77
Cc1ccc2c(c1)COc1c3ccc(C(=O)N[C@@H](C)CO)cc3nn1-2	none (no result: Lmaj promast, MT stabilize HCS)
Cc1ccc(NC(=O)NC(=O)CSc2nnnn2C)c(C)c1	none
CCCN(Cc1ccc(N(CC)CC)cc1)CC1CC1	Lmaj promast 76
CCCc1[nH]nc2c1C(c1ccsc1)C(C#N)=C(N)O2 (centres undefined)	none
C=CCN1CC(O)=C(c2ccccc2)C1=N	MT stabilize HCS 34.2
CCCNC(=O)OC[C@H]1O[C@H](CCO/N=C/[C@@H](OC)[C@H](C)/C=C/CC(=O)OC)C=C[C@@H]1Oc1ccc(OC)cc1	none (no result: bCat nuc transl, HSV augment)
Cn1nc(C(=O)N2CCc3ccccc32)c2ccccc2c1=O	none
O=C(CSc1nnc(COc2ccccc2F)n1-c1ccccc1)NC1CCS(=O)(=O)C1 (centres undefined)	Lmaj promast 70 (no result: bCat nuc transl)
CCn1c(-c2ccccc2)csc1=Nc1ccc(S(=O)(=O)O)cc1	Lmaj promast 55 (no result: bCat nuc transl)
O=C(Nc1nc2c(s1)CCCC2)c1ccc(S(=O)(=O)N2CCCc3ccccc32)cc1	Lmaj promast 98.5
O=C(c1cc(NC(=O)C23CC4CC(CC(C4)C2)C3)cc(NC(=O)C23CC4CC(CC(C4)C2)C3)c1)N1CCCCC1	Lmaj promast 91.4
OCCCCNCc1ccc(OCc2ccc(Cl)cc2)cc1	Lmaj promast 100.5
O=C(N/N=C/c1c(Cl)cccc1Cl)c1n[nH]c2c1CCCC2	none
CCC(NS(=O)(=O)c1cn(C)nc1C)c1ccccc1 (centres undefined)	none
CCCCC(=O)O[C@]1(C(=O)CO)CC[C@H]2[C@@H]3CCC4=CC(=O)CC[C@]4(C)[C@H]3[C@@H](O)C[C@@]21C	none
OCCN(CCO)CC(O)COc1ccc2c(c1)OCO2 (centres undefined)	none
CCN(CC)CCNC(=O)c1ccc(N2CCCCC2)c(NS(=O)(=O)c2ccc(C)cc2)c1	Lmaj promast 100.5
Cc1ccc(N2C(=O)Nc3ccccc3C2(O)C(=O)N2CCN(c3ccccn3)CC2)cc1C (centres undefined)	none
Cc1c(Cl)cccc1Nc1nc(N)nc(CN2CCCCCC2)n1	Lmaj promast 81
CC1CC(C)CN(C(=O)c2cc3cc(Br)cc(Br)c3o2)C1 (centres undefined)	Lmaj promast 90
COc1ccc(-c2cn3cccnc3n2)cc1NC(=O)c1ccc(Br)o1	Lmaj promast 99.2
CCn1c(CC(=O)Nc2ccccc2)nnc1SCc1nc2ccccc2c(=O)[nH]1	none (no result: Lmaj promast, MT stabilize HCS)
CC(=O)c1c(-c2ccccc2)c2cc(Cl)ccc2[nH]c1=O	none
CC(NC(=O)c1cccc(Cn2cc([N+](=O)[O-])cn2)c1)c1ccc(C(C)(C)C)cc1 (centres undefined)	MT stabilize HCS 46.4 (no result: bCat nuc transl)
CC1=CC2CC1C1C(=O)N(c3ccc(S(=O)(=O)Nc4nc(C)cc(C)n4)cc3)C(=O)C21 (centres undefined)	Lmaj promast 52
CCC(=O)N1CCc2cc(OC)c(OC)cc2C1COc1ccccc1OC (centres undefined)	none
CCOc1ccc(CC2c3cc(OCC)c(OCC)cc3CCN2C(=O)c2cc(OC)c(OC)c(OC)c2)cc1OCC (centres undefined)	Lmaj promast 54.7
CC1(C)CC(NCc2ccc3c(c2)OCO3)CCO1 (centres undefined)	Lmaj promast 84
COc1ccc(C(=O)NC(=S)Nc2cccc(S(=O)(=O)N3CCOCC3)c2)cc1	MT stabilize HCS 22
COc1cc([N+](=O)[O-])c2ncsc2c1	none
Cc1c(NC(=O)c2c(N)n(-c3ccccc3)c3nc4ccccc4nc23)c(=O)n(-c2ccccc2)n1C	none
COc1cccc(NC(=O)NC2CCCCC2C)c1 (centres undefined)	none
C=CCn1cnc2c(c1=O)c1nc3ccccc3nc1n2/N=C/c1cc(OC)c(OC)c(OC)c1	Lmaj promast 100.2
CC(=O)NCCNC(=O)c1ccc(Sc2ccccc2)c([N+](=O)[O-])c1	none
C=CCn1c(=O)c2ccccc2n2c(Sc3nnnn3-c3ccccc3)nnc12	Lmaj promast 56.5
CCN(CC)c1cccc(OC2=NS(=O)(=O)c3ccccc32)c1	Lmaj promast 80
CCN1CCN(CC(=O)NC2CCCC2)C(=O)C1=O	none (no result: bCat nuc transl)
